Test results: ChEMBL document CHEMBL3227917, “Structure-activity relationships of dimeric Catharanthus alkaloids. 2. Experimental antitumor activities of N-substituted deacetylvinblastine amide (vindesine) sulfates” (J Med Chem, 1979)

Columns and labels:
Mus musculus [1] = assay: Toxicity in C3H mouse allografted with mouse Gardner lymphosarcoma assessed as lethality at 0.40 mg/kg, ip administered daily for 8 to 10 days; format: organism-based; set-up: dose 0.4 mg/kg, route intraperitoneal; conditions: in vivo, 0.4 mg/kg
How it was run: (§1)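 Tumor-bearing mice given sulfate salts ip daily for 8–10 days; values are the average of one or more tests. Toxic means lethal to ≥5 of 10 animals per group.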

Mus musculus [2] = assay: Toxicity in AKR mouse allografted with mouse Ridgway osteogenic sarcoma assessed as lethality at 0.20 mg/kg, ip administered daily for 8 to 10 days compound treatment commenced 8 days after tumor implantation; format: organism-based; set-up: dose 0.2 mg/kg, route intraperitoneal; conditions: in vivo, 0.2 mg/kg; how it was run: as §1
Mus musculus [3] = assay: Toxicity in AKR mouse allografted with mouse Ridgway osteogenic sarcoma assessed as lethality at 0.40 mg/kg, ip administered daily for 8 to 10 days compound treatment commenced 8 days after tumor implantation; format: organism-based; set-up: dose 0.4 mg/kg, route intraperitoneal; conditions: in vivo, 0.4 mg/kg; how it was run: as §1
[4] = Antitumor activity against mouse Gardner lymphosarcoma allografted in C3H mouse assessed as tumor growth inhibition at 0.20 mg/kg, ip administered daily for 8 to 10 days; format: functional; conditions: route intraperitoneal, read-out: TGI
How it was run: (§2)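 Gardner lymphosarcoma in C3H mice; sulfate salts unless noted, given ip daily for 8–10 days, treatment starting 8 days after tumor implantation. Tumor growth inhibition scored as –, 0–25%; +, 26–50%; ++, 51–75%; +++, 76–100%; T, lethal to ≥5 of 10 animals per group. Average of one or more tests.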

[5] = Antitumor activity against mouse Gardner lymphosarcoma allografted in C3H mouse assessed as tumor growth inhibition at 0.10 mg/kg, ip administered daily for 8 to 10 days; format: functional; conditions: route intraperitoneal, read-out: TGI; how it was run: as §2
[6] = Antitumor activity against mouse Ridgway osteogenic sarcoma allografted in AKR mouse assessed as tumor growth inhibition at 0.10 mg/kg, ip administered daily for 8 to 10 days compound treatment commenced 8 days after tumor implantation; format: functional; conditions: route intraperitoneal, read-out: TGI
[7] = Antitumor activity against mouse Ridgway osteogenic sarcoma allografted in AKR mouse assessed as tumor growth inhibition at 0.05 mg/kg, ip administered daily for 8 to 10 days compound treatment commenced 8 days after tumor implantation; format: functional; conditions: route intraperitoneal, read-out: TGI
Mus musculus [8] = assay: Toxicity in C3H mouse allografted with mouse Gardner lymphosarcoma assessed as lethality at 0.20 mg/kg, ip administered daily for 8 to 10 days; format: organism-based; set-up: dose 0.2 mg/kg, route intraperitoneal; conditions: in vivo, 0.2 mg/kg; how it was run: as §1
[9] = Antitumor activity against mouse Gardner lymphosarcoma allografted in C3H mouse assessed as tumor growth inhibition at 0.30 mg/kg, ip administered daily for 8 to 10 days; format: functional; conditions: route intraperitoneal, read-out: TGI; how it was run: as §2
[10] = Antitumor activity against mouse Gardner lymphosarcoma allografted in C3H mouse assessed as tumor growth inhibition at 0.40 mg/kg, ip administered daily for 8 to 10 days; format: functional; conditions: route intraperitoneal, read-out: TGI; how it was run: as §2
[11] = Antitumor activity against mouse Ridgway osteogenic sarcoma allografted in AKR mouse assessed as tumor growth inhibition at 0.40 mg/kg, ip administered daily for 8 to 10 days compound treatment commenced 8 days after tumor implantation; format: functional; conditions: route intraperitoneal, read-out: TGI
[12] = Antitumor activity against mouse Ridgway osteogenic sarcoma allografted in AKR mouse assessed as tumor growth inhibition at 0.20 mg/kg, ip administered daily for 8 to 10 days compound treatment commenced 8 days after tumor implantation; format: functional; conditions: route intraperitoneal, read-out: TGI
Mus musculus [13] = assay: Toxicity in C3H mouse allografted with mouse Gardner lymphosarcoma assessed as lethality at 0.30 mg/kg, ip administered daily for 8 to 10 days; format: organism-based; set-up: dose 0.3 mg/kg, route intraperitoneal; conditions: in vivo, 0.3 mg/kg; how it was run: as §1
[14] = Dissociation constant, pKa of the compound; format: physicochemical
How it was run: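 Electrometric titration in 66% aqueous DMF.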

[15] = Antitumor activity against mouse Ridgway osteogenic sarcoma allografted in AKR mouse assessed as tumor growth inhibition at 0.30 mg/kg, ip administered daily for 8 to 10 days compound treatment commenced 8 days after tumor implantation; format: functional; conditions: route intraperitoneal, read-out: TGI

pKa [14]	Structure (SMILES)	Activity (Mus musculus [1])	Activity (Mus musculus [2])	Activity (Mus musculus [3])	inhibition in vivo at 0.2 mg/kg [4] [%]	inhibition in vivo at 0.1 mg/kg [5] [%]	inhibition in vivo at 0.1 mg/kg [6] [%]	inhibition in vivo at 0.05 mg/kg [7] [%]	Activity (Mus musculus [8])	inhibition in vivo at 0.3 mg/kg [9] [%]	inhibition in vivo at 0.4 mg/kg [10] [%]	inhibition in vivo at 0.4 mg/kg [11] [%]	inhibition in vivo at 0.2 mg/kg [12] [%]	Activity (Mus musculus [13])	inhibition in vivo at 0.3 mg/kg [15] [%]
–	CCNC(=O)[C@@]1(O)[C@H](O)[C@]2(CC)C=CCN3CC[C@@]4(c5cc([C@@]6(C(=O)OC)C[C@@H]7CN(CCc8c6[nH]c6ccccc86)C[C@](O)(CC)C7)c(OC)cc5N(C)[C@@H]14)[C@@H]32.O=S(=O)(O)O	Toxic	Toxic	Toxic	76	0	0	–	–	–	–	–	–	–	–
–	CC[C@]1(O)C[C@H]2CN(CCc3c([nH]c4ccccc34)[C@@](C(=O)OC)(c3cc4c(cc3OC)N(C)[C@H]3[C@@](O)(C(=O)NC(C)C)[C@H](O)[C@]5(CC)C=CCN6CC[C@]43[C@@H]65)C2)C1.O=S(=O)(O)O	Toxic	Toxic	Toxic	–	0	76	0	Toxic	–	–	–	–	–	–
–	CC[C@]1(O)C[C@H]2CN(CCc3c([nH]c4ccccc34)[C@@](C(=O)OC)(c3cc4c(cc3OC)N(C)[C@H]3[C@@](O)(C(=O)NCc5ccccc5)[C@H](O)[C@]5(CC)C=CCN6CC[C@]43[C@@H]65)C2)C1	–	–	–	26	–	0	–	–	0	0	76	0	–	–
–	CC[C@]1(O)C[C@H]2CN(CCc3c([nH]c4ccccc34)[C@@](C(=O)OC)(c3cc4c(cc3OC)N(C)[C@H]3[C@@](O)(C(=O)N(C)C)[C@H](O)[C@]5(CC)C=CCN6CC[C@]43[C@@H]65)C2)C1.O=S(=O)(O)O	Toxic	Toxic	Toxic	26	–	0	–	–	–	–	–	–	Toxic	–
9.48	CC[C@]1(O)C[C@H]2CN(CCc3c([nH]c4ccccc34)[C@@](C(=O)OC)(c3cc4c(cc3OC)N(C)[C@H]3[C@@](O)(C(=O)NCCN)[C@H](O)[C@]5(CC)C=CCN6CC[C@]43[C@@H]65)C2)C1	–	–	–	0	–	0	–	–	–	0	–	–	–	0
8.5	CC[C@]1(O)C[C@H]2CN(CCc3c([nH]c4ccccc34)[C@@](C(=O)OC)(c3cc4c(cc3OC)N(C)[C@H]3[C@@](O)(C(=O)NCCN(C)C)[C@H](O)[C@]5(CC)C=CCN6CC[C@]43[C@@H]65)C2)C1	–	–	–	0	–	–	–	–	–	0	51	0	–	–
–	CC[C@]1(O)C[C@H]2CN(CCc3c([nH]c4ccccc34)[C@@](C(=O)OC)(c3cc4c(cc3OC)N(C)[C@H]3[C@@](O)(C(=O)NCC#N)[C@H](O)[C@]5(CC)C=CCN6CC[C@]43[C@@H]65)C2)C1.O=S(=O)(O)O	–	–	–	76	0	0	–	–	–	–	–	–	Toxic	26
